IDH1 mut inh: blocks human IDH1 R132H reductase activity; diaphorase/resazurin fluorescence, 60 min; inhibition, % at 10 µM; 70,000 compounds, 0.18% hits; AID 624101; in the data active means inhibition above about 34%;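 further: 0% = DMSO and 100% = no enzyme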
Target sequence (O75874 whole entry R132H): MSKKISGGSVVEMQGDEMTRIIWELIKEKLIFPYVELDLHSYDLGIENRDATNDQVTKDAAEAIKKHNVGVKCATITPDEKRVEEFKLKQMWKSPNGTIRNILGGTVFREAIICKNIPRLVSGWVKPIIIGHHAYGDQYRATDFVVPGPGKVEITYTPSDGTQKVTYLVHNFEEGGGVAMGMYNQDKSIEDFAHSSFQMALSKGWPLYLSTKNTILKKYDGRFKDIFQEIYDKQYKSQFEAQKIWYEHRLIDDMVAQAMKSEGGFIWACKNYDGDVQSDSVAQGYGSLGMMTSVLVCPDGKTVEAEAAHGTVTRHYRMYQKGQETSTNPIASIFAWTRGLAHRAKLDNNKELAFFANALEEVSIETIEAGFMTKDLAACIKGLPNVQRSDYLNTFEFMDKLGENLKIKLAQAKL
T cruzi growth-1: blocks T. cruzi growth in NIH3T3 culture | T. cruzi beta-gal in NIH3T3, GalScreen luminescence, 90 h | AID 624255 | 77,000 compounds, 5.9% hits | inhibition, % at 8.34 µM;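 active means mean inhibition above about 93%, with at least 55% of replicates each passing it, limit read from the data, passing the limit was not always enough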
KDM4C inh: blocks human GASC-1 (KDM4C) demethylase activity. GST-KDM4C 2-372, H3K9me3 peptide, LANCE TR-FRET. inhibition, % at 12.5 µM. 96,000 compounds, 0.15% hits. AID 720574;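 active means mean replicate inhibition above about 25%, with at least 55% of replicates also reaching it, limit read from the data, passing the limit was not always enough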
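Assay system: GST-GASC-1 enzyme fragment 2-372 | Amount: 10 nM enzyme | Medium: HEPES buffer, pH 7.5, plus ascorbate | Reagent: H3K9me3 peptide substrate, Fe(II), 2-oxoglutarate | Doses: Single-point compound screen | Incubation: 30 min demethylation and 1 h detection at room temperature | Measured by: LANCE TR-FRET, excitation 340 nm, emissions 618 and 671 nm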
T cruzi growth-2: blocks T. cruzi growth in NIH3T3 host cells; inhibition, % at 8.35 µM; shares compounds with T cruzi growth-1; T. cruzi beta-gal in NIH3T3, GalScreen luminescence, 90 h; AID 651739; 5,600 compounds, 72% hits;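 active means mean replicate inhibition above about 95% and at least 55% of replicates individually reaching it, limit read from the data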
T cruzi growth-3: blocks T. cruzi growth in NIH3T3 host cells; inhibition, % at 2.09 µM; T. cruzi beta-gal in NIH3T3, GalScreen luminescence, 90 h; 5,600 compounds, 21% hits; shares compounds with T cruzi growth-1; AID 651740;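 active means mean inhibition above about 95%, with at least 55% of replicates also reaching it, limit read from the data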;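 further: plate controls were neutral control median for no effect and positive control median for full effect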
NIH3T3 tox: kills mouse NIH/3T3 fibroblasts | cytotoxicity (signal decrease), % at 8.35 µM | 5,600 compounds, 14% hits | shares compounds with T cruzi growth-1 | NIH/3T3 viability, CellTiter-Glo ATP luminescence, 90 h;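 active means mean signal decrease across replicates above about 35% based on untreated-well scatter, with enough replicates individually passing, limit read from the data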;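 further: 0% = median of neutral control wells and 100% = median of positive control wells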
NIH3T3 tox 2: NIH/3T3 (mouse) viability loss; shares compounds with T cruzi growth-1; NIH/3T3 viability, CellTiter-Glo ATP luminescence, 90 h; inhibition, % at 24.9 µM; 5,600 compounds, 56% hits; AID 651744;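 active means mean loss of cell viability signal at or above a set limit, and enough replicates individually reaching it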;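 further: 0% = median of neutral control wells and 100% = median of positive control wells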
Active calls of the source: *. This excerpt belongs to a sample that is enriched for hits.

Results for O=C(C1CCCC1)N1CCCCN2[C@H](CO)[C@H](c3ccc(-c4cccc(F)c4)cc3)[C@@H]2C1 ?
T cruzi growth-1: 112*; T cruzi growth-2: 113*; T cruzi growth-3: 92; NIH3T3 tox: 24; NIH3T3 tox 2: 66*

What do the screens show for `Cc1cc(C)c(NC(=O)CN(C2CCCCC2)S(=O)(=O)c2ccc(Br)cc2)c(C)c1`?
IDH1 mut inh: 0

What do the screens show for `CCC1(C)Cc2c(sc3nc(SCC(=O)Nc4ccc(Cl)cc4)nc(N)c23)CO1` (stereo unspecified)?
IDH1 mut inh: 0

What do the screens show for `C[C@@H]1CN([C@@H](C)CO)S(=O)(=O)c2ccc(C#CC3CC3)cc2O[C@@H]1CN(C)C(=O)c1ccccc1`?
IDH1 mut inh: -3; T cruzi growth-1: 94; KDM4C inh: -2

How did OC[C@@H]1[C@H](c2ccc(C#Cc3ccccc3F)cc2)[C@@H]2CN(CC3CCOCC3)CCCCN12 do in these assays?
T cruzi growth-1: 105*; KDM4C inh: 0; T cruzi growth-2: 114*; T cruzi growth-3: 59; NIH3T3 tox: inconclusive; NIH3T3 tox 2: 105*

Results for C[C@@H](O)C#Cc1ccc([C@H]2[C@H]3CN(S(=O)(=O)c4ccccc4)CCCCN3[C@H]2CO)cc1 ?
T cruzi growth-1: 73; KDM4C inh: -1

How did CCOC(=O)c1c(-c2ccccc2)csc1NC(=O)Cn1c(=O)oc2ccccc21 do in these assays?
IDH1 mut inh: 0

Results for C[C@@H]1CN([C@@H](C)CO)C(=O)c2cc(NC(=O)Nc3cccc4ccccc34)ccc2O[C@@H]1CN(C)Cc1ccc(Oc2ccccc2)cc1 ?
IDH1 mut inh: -6; T cruzi growth-1: 124*; KDM4C inh: -4; T cruzi growth-2: 99*; T cruzi growth-3: 105*; NIH3T3 tox: 29; NIH3T3 tox 2: 27*

How did O=S(=O)(c1ccc(F)cc1)N1CCCCN2[C@@H](CO)[C@@H](c3ccc(C#CC4CC4)cc3)[C@@H]2C1 do in these assays?
T cruzi growth-1: 86; KDM4C inh: -1

How did C[C@H](CO)N1C[C@H](C)[C@H](CN(C)S(=O)(=O)c2ccccc2F)Oc2cc(C#Cc3ccccc3)ccc2S1(=O)=O do in these assays?
IDH1 mut inh: -3; T cruzi growth-1: 125*; KDM4C inh: -4; T cruzi growth-2: 110*; T cruzi growth-3: 79; NIH3T3 tox: -1; NIH3T3 tox 2: 0

How did Cc1ccc2nc(-c3cccc(Br)c3)cc(C(=O)NCc3cccnc3)c2c1 do in these assays?
IDH1 mut inh: 0

Results for NC(=O)CN1C(=O)C(O)(C2CCc3ccccc3C2=O)c2ccccc21 (stereo unspecified) ?
IDH1 mut inh: 0

How did CCN1CCN(C(=O)CN(c2cccc([N+](=O)[O-])c2)S(C)(=O)=O)CC1 do in these assays?
IDH1 mut inh: 0

Results for CC(C)NC(=O)N(C)C[C@@H]1Oc2cc(C#Cc3ccc(F)cc3)ccc2S(=O)(=O)N([C@H](C)CO)C[C@@H]1C ?
IDH1 mut inh: -4; T cruzi growth-1: 111*; KDM4C inh: 0; T cruzi growth-2: 97*; T cruzi growth-3: inconclusive; NIH3T3 tox: 11; NIH3T3 tox 2: 10

What do the screens show for `O=C(C[C@@H]1C[C@H]2c3cc(NS(=O)(=O)c4ccccc4)ccc3O[C@H]2[C@@H](CO)O1)N1CCOCC1`?
IDH1 mut inh: 0; T cruzi growth-1: 46; KDM4C inh: 0

How did COc1ccc(S(=O)(=O)Nc2cccnc2)cc1C(=O)O do in these assays?
IDH1 mut inh: 0

How did C[C@@H]1CN([C@H](C)CO)C(=O)c2cc(NC(=O)Nc3ccccc3)ccc2O[C@@H](C)CCCCO[C@H]1CN(C)Cc1ccc(Cl)c(Cl)c1 do in these assays?
T cruzi growth-1: 68; KDM4C inh: 0

How did OC[C@@H]1[C@H](c2ccc(C3=CCCC3)cc2)[C@@H]2CN(CCC(F)(F)F)CCCCN12 do in these assays?
T cruzi growth-1: 104*; T cruzi growth-2: inconclusive; T cruzi growth-3: 49; NIH3T3 tox: 21; NIH3T3 tox 2: 105*

How did CC(=O)c1c(C)oc2ccc(N(C(=O)c3ccc(C)cc3)S(=O)(=O)c3cccc4cccnc34)cc12 do in these assays?
IDH1 mut inh: 0

Results for COC(=O)c1c(-c2ccccc2)csc1NC(=O)c1cc2cccc(OC)c2oc1=O ?
IDH1 mut inh: 0

How did CC(=O)Nc1cccc(-c2nnc(SCC(=O)Nc3ccc(C(C)=O)cc3)n2C)c1 do in these assays?
IDH1 mut inh: 0

What do the screens show for `C[C@H]1CN([C@@H](C)CO)S(=O)(=O)c2ccc(C#CC3CC3)cc2O[C@@H]1CN(C)Cc1ccccn1`?
IDH1 mut inh: 2; T cruzi growth-1: 109*; KDM4C inh: -1; T cruzi growth-2: 91; T cruzi growth-3: 71; NIH3T3 tox: 27; NIH3T3 tox 2: 80*

What do the screens show for `C[C@@H]1CCCCO[C@@H](CN(C)S(=O)(=O)c2ccccc2)[C@H](C)CN([C@@H](C)CO)C(=O)c2cc(NS(=O)(=O)c3ccccc3)ccc2O1`?
IDH1 mut inh: 1; T cruzi growth-1: 48; KDM4C inh: 2

What do the screens show for `COc1ccc(C#Cc2ccc3c(c2)O[C@@H](CN(C)C)[C@@H](C)CN([C@@H](C)CO)S3(=O)=O)cc1`?
IDH1 mut inh: -1; T cruzi growth-1: 51; KDM4C inh: -1

How did C[C@@H]1CCCCO[C@@H](CN(C)Cc2ccc(Cl)c(Cl)c2)[C@H](C)CN([C@H](C)CO)C(=O)c2cc(N(C)C)ccc2O1 do in these assays?
IDH1 mut inh: 0; T cruzi growth-1: 99*; KDM4C inh: 0; T cruzi growth-2: 106*; T cruzi growth-3: 79; NIH3T3 tox: -1; NIH3T3 tox 2: 103*

What do the screens show for `COc1ccc(C#Cc2ccc3c(c2)[C@@H]2[C@@H](CCN2C(=O)c2cnccn2)[C@@H](CO)N3)cc1`?
T cruzi growth-1: 82; KDM4C inh: 1

What do the screens show for `O=S(=O)(Cc1ccccc1)N1CCCCN2[C@@H](CO)[C@H](c3ccc(C#Cc4ccccc4)cc3)[C@@H]2C1`?
T cruzi growth-1: 117*; KDM4C inh: -3; T cruzi growth-2: 100*; T cruzi growth-3: 82; NIH3T3 tox: 51*; NIH3T3 tox 2: 106*

What do the screens show for `C[C@@H]1CN([C@@H](C)CO)C(=O)c2cc(NS(=O)(=O)c3ccc(Cl)cc3)ccc2O[C@@H](C)CCCCO[C@H]1CN(C)CC1CCCCC1`?
T cruzi growth-1: 108*; KDM4C inh: 0; T cruzi growth-2: 88; T cruzi growth-3: 29; NIH3T3 tox: inconclusive; NIH3T3 tox 2: 102*

Compound activity deposited in PubChem BioAssay by Broad Institute.
